CHRM5 PAM: potentiates acetylcholine response at human M5 receptor | P08912 | CHO-K1 hM5, Fluo-8 calcium, ACh EC20 PAM; 0% = ACh EC20, 100% = ACh EC100 | activation, % at 3 µM | hit rate 0.3% among 360,000;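 active = activation above the run cutoff, the mean activation of all test compounds plus 3 SD, cut at about 18% in these data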
Target sequence (P08912 whole entry, looked up): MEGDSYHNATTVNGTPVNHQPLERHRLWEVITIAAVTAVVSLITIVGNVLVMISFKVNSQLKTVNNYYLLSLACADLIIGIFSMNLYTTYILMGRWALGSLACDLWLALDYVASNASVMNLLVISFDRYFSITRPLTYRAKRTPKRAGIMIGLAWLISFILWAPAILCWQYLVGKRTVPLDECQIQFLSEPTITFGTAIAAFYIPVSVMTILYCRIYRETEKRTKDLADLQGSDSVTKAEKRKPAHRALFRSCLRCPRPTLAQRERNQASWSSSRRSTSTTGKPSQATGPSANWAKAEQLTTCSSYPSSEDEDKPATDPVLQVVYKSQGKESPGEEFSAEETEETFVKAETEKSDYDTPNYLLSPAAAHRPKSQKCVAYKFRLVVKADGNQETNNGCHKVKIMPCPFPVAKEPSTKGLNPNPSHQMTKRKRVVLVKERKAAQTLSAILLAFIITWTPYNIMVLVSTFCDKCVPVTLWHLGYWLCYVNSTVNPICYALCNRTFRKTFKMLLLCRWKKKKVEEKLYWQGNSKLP
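system = human M5 receptor in CHO-K1 cells | reagent = EC20 acetylcholine as agonist stimulus | compound dosing = single-point, 3 µM nominal | incubation = Fluo-8 loading 80 min at 37 °C plus 30 min room temperature | detection = Fluo-8 calcium dye fluorescence, kinetic read | benchmarks = low control EC20 acetylcholine (0%), high control EC100 acetylcholine (100%)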
CHO-K1 Ca ag: M1 agonist counterscreen hit in parental CHO-K1 cells; Fluo-8 calcium fluorescence; scaled to maximal ATP response, vehicle zero; activation, % at 3 µM; hit rate 0.48% among 360,000; AID 602248; in the data active = activation above about 15%;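 also: untransfected CHO-K1 host cells lacking M1 receptor as counterscreen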
CHO-K1 Ca antag: counter-screen for M1 antagonists: effect in parental CHO-K1 cells; ATP-induced calcium, Fluo-8 fluorescence; inhibition, % at 3 µM; hit rate 0.6% among 360,000; AID 602250;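 active = inhibition above a per-plate cutoff, the plate's mean sample inhibition plus 3 SD, cut at about 24% in these data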
CHRM5 antagonist: CHRM5 antagonism in calcium assay; P08912; CHO-hM5 cells, Fluo-8 calcium fluorescence, ACh EC80; inhibition, % at 3 µM; hit rate 0.59% among 360,000; AID 624040;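 active = inhibition above a per-plate cutoff, the mean of that plate's test compounds plus 3 SD, cut at about 27% in these data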
M5 ag: CHRM5 agonism in calcium assay; CHO-K1 hM5 cells, Fluo-8 calcium fluorescence; 0% DMSO wells, 100% maximal acetylcholine response; activation, % at 3 µM; hit rate 0.19% among 360,000;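 active = activation above the run's mean over test compounds plus 3 SD, cut at about 23% in these data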;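 also: signal is peak over basal fluorescence ratio across the kinetic read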
M1 PAM parental: counter-screen for M1 PAMs: effect in parental CHO-K1 cells | ATP EC20, Fluo-8 calcium fluorescence; 0% at ATP EC20, 100% at ATP max | activation, % at 3 µM | hit rate 0.02% among 360,000 | AID 602247;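 active = activation above the run cutoff, the mean activation of all test compounds plus 3 SD, cut at about 40% in these data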;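 also: peak over basal fluorescence ratio in a 140 s read after ATP addition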
Numbers stand for hits; n = inactive. Shown are actives, neighbours in structure and some others; about 1.7% of the full set was active somewhere.

SMILES	CHRM5 PAM	CHO-K1 Ca ag	CHO-K1 Ca antag	CHRM5 antagonist	M5 ag	M1 PAM parental
COc1ccc2cc(CO)n(C)c2c1	n	n	n	n	n	n
COc1ccccc1CNc1nc(NCc2ccccc2)nc2ccsc12	n	n	24.0	76.0	35.9	n
COc1ccc(S(=O)(=O)NCC2CCCN(C(=O)CCC(F)(F)F)C2)cc1 (stereo unspecified)	38.6	n	n	n	n	n
COc1ccc(Br)cc1CNC(=O)Cc1c(C(=O)O)[nH]c2ccc(Cl)cc12	n	n	n	n	n	n
CCC(C)N(CCNC(=O)c1ccc2c(c1)NC(=O)c1ccccc1S2)C1CCCCC1 (stereo unspecified)	n	n	n	n	n	n
O=C(Nc1cccc(-c2cnc3ccccc3n2)c1)c1cccc(NC(=O)c2ccco2)c1	n	n	31	n	n	n
NC(=O)c1sc2nc(-c3ccco3)ccc2c1N	n	n	n	n	n	n
CCC(=O)N1CCN(c2ccccc2NC(=O)COc2cc(C)ccc2C(C)C)CC1	n	n	n	27	n	n
O=[N+]([O-])c1ccc(N2CCOCC2)cc1O	n	n	n	n	n	n
COc1ccc(C2/C=C\CN(C(=O)c3ccc(C)cc3)CC(=O)N2Cc2ccc(F)cc2)cc1 (stereo unspecified)	18	n	n	n	n	n
Cc1[nH]n2c(=O)c(C#N)c(-c3ccccc3)nc2c1-c1ccccc1	n	n	28	n	n	n
NC(=O)c1ccc(-n2nnnc2SCC(=O)Nc2ccc(F)cc2)cc1	n	n	n	n	n	n
CCN(CC)CCNC(=O)Cn1ncc2ccccc2c1=O	20	n	n	n	n	n
O=C1CCCN2N=C(SCC(=O)Nc3cccc(C(F)(F)F)c3)SC2=N1	n	n	26	36	n	n
C(=C\c1ccccc1)/CN1CCN(C(c2ccccc2)c2nnnn2-c2ccc3c(c2)OCCO3)CC1 (stereo unspecified)	n	n	n	75	n	n
Cc1ccc(S(=O)c2ccc([N+](=O)[O-])c3nonc23)cc1 (stereo unspecified)	n	n	n	n	40.0	n
COCCN1Cc2cccc(C(=O)Nc3ccc(S(=O)(=O)N4CCCCC4)cc3)c2C1=O	25	n	n	n	n	n
C=C1CCN([C@@H](C)C(=O)NCCCCCC)S(=O)(=O)c2ccccc21	n	n	n	n	n	n
Cc1ccc(-c2nc(Nc3cccc(C)c3)sc2CC(=O)O)cc1	n	n	26	n	n	n
Cc1cc(C)c2c(CN3CCCC3)cc(=O)oc2c1	n	n	30	n	n	n
Cc1ccc(NC(=O)C(C)N2CCCc3ccccc32)cc1S(=O)(=O)N1CCOCC1 (stereo unspecified)	n	n	n	n	n	n
COc1ccc(S(=O)(=O)n2c(N)nc3ccccc32)cc1	n	n	n	69	n	n
Cc1ccc(SCCC(=O)Nc2cccc(N(C)S(C)(=O)=O)c2)cc1	n	25.0	41.8	n	n	n
CCOc1ccc(NC(=O)CN(C)C(=O)C2CCCC2)cc1OCC	n	n	n	n	n	n
Cc1ccc(C)c(N2CCN(C(=O)CCS(=O)(=O)c3ccc4c(c3)NC(=O)CO4)CC2)c1	n	17	n	n	n	n
SMILES	CHRM5 PAM	CHO-K1 Ca ag	CHO-K1 Ca antag	CHRM5 antagonist	M5 ag	M1 PAM parental
Cc1cc(C)c(C#N)c(SCC(=O)Nc2cc(C)on2)n1	n	n	n	n	n	n
CCN(CC)S(=O)(=O)c1cccc(-c2nnc(SCCOc3ccccc3)o2)c1	n	n	47	n	n	n
Cc1ccc(NC(=O)CN2CCCN(S(=O)(=O)c3ccc(Br)s3)CC2)cc1	n	n	24	n	n	n
Cc1cc(SCCC(=O)O)nc2c(C)cccc12	33	n	n	n	n	n
C/C(=N\NC(=O)CO/N=C(\C)c1cccs1)c1ccc(N)cc1	n	n	n	n	n	n
Cc1cn(-c2ccccc2)c(C)c1/C=N\Nc1nc(N2CCOCC2)nc(N2CCOCC2)n1	n	n	n	n	n	n
COC(=O)c1ccc(NC(=S)NC2CC3CCC2C3)cc1 (stereo unspecified)	n	16	n	n	n	n
Cc1ccc(NC(=O)COC(=O)CC2CCCC2)cc1Cl	22.7	n	n	n	n	n
C=C[C@]1(C)C=C2C(=O)C[C@H]3C(C)(C)CCC[C@]3(C(=O)O)[C@@]2(O)CC1	n	n	n	n	n	n
COc1ccc(C2C(C(=O)N3CCN(C)CC3)c3ccccc3C(=O)N2C2CCCCC2)cc1 (stereo unspecified)	22	n	n	n	n	n
COc1c(F)c(F)c(C(=O)Nc2ccccc2N2CCN(C(=O)C(C)C)CC2)c(F)c1F	31	n	n	n	n	n
Cc1ccc(C(=O)NCCC(=O)Nc2ccccc2C)cc1	n	n	n	n	n	n
CN1CCc2c(c3ccccc3n2Cc2ccccc2)C1	n	n	n	42	n	n
C/C=C/c1ccc(OCC(=O)Nc2ccc(OC)c(OC)c2)c(OC)c1	n	n	n	n	n	n
CC1(C)C2CCC(C2)C1(C)NC(=O)C[N+](C)(C)C (stereo unspecified)	n	23	n	n	n	n
Clc1ccc(C(c2ccccc2)N2CCN(c3ccccn3)CC2)cc1 (stereo unspecified)	n	n	n	n	n	n
CC(C)C(NC(=O)c1ccccc1F)C(=O)OCC(=O)c1ccc(F)cc1 (stereo unspecified)	n	n	n	n	n	n
CN(C)S(=O)(=O)c1cccc(NC(=O)CCSc2ccc(Cl)cc2)c1	n	n	n	n	n	n
CC(C)N1CCc2c(sc(NC(=S)NC(=O)c3ccccc3)c2C#N)C1	n	n	n	n	n	n
CCOc1ccc(OCCC(=O)OCC(=O)Nc2ccc(C)c(S(=O)(=O)N3CCCCC3)c2)cc1	n	n	n	27.0	n	n
CC/C(=N\NC(=O)c1cccnc1)c1ccc2c(c1)OCCO2	n	n	n	n	n	n
COc1cc(Cc2nccc3cc(OC)c(OC)cc23)c(S(=O)(=O)O)cc1OC	n	n	n	n	n	n
Fc1cc(Cl)ccc1Nc1nc(NCc2ccccc2)nc2ccsc12	n	n	n	n	n	n
CC(=O)Nc1ccc(S(=O)(=O)N2CCN=C2SCc2ccc([N+](=O)[O-])cc2)cc1	n	17	n	n	n	n
COc1ccc(NC(=S)NCc2ccco2)cc1	n	n	n	n	n	n
COc1ccccc1-c1cnc(C(O)c2ccc(F)c(C)c2)[nH]1 (stereo unspecified)	n	n	n	n	n	n
O=C(CN1CCN(c2ccc(F)cc2)CC1)NCC1CCCO1 (stereo unspecified)	n	n	n	n	n	n
COC(=O)c1ccccc1-c1ccc(C=O)o1	n	n	n	n	n	n
Cc1nc2sccn2c(=O)c1S(=O)(=O)NCc1ccccc1	n	n	25	n	n	n
CN1CCCC(OC(=O)c2ccccc2F)C1 (stereo unspecified)	n	n	n	n	n	n

Source: PubChem BioAssay
